Compound activity deposited in PubChem by The Scripps Research Institute Molecular Screening Center.
mABHD4 FP – ABHD4 (mouse) inhibition, primary FP screen; AID 720543; purified mABHD4, FP-Rh probe fluorescence polarization; actives 0.54% (n = 370,000); inhibition, % at 8.92 µM;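 active means inhibition exceeding the mean over every tested compound plus 3 SD, cut at about 30% in these data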;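 further: 0% = plate median of compound wells and 100% = S159A mutant with DMSO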
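Assay system: Wild-type mouse ABHD4 protein | Medium: HEPES pH 7.0 buffer, 150 mM NaCl, 0.01% Pluronic F-127 | Incubation: Enzyme–compound pre-incubation 45 min, then probe 60 min, both 25 °C | Technique: Fluorescence polarization with parallel and perpendicular emission, 525/598 nm | Evaluation: % inhibition of FP-Rh probe binding versus controls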
TCR CD3 inh – human TCR-CD3 binding inhibition | TAMRA-labeled TCR probe fluorescence, biochemical | inhibition, % at 9.4 µM | actives 0.37% (n = 360,000); in the data active means inhibition above about 19%;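 further: recombinant mutant TCR 2C K166C tagged with TAMRA read by polarization; 0% = receptor in buffer alone and 100% = receptor with positive control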
PAD4 FP inh – blocks human protein arginine deiminase 4; recombinant PAD4, RCA probe fluorescence polarization; inhibition, % at 6.36 µM; actives 0.41% (n = 330,000);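 active means percent inhibition above a cutoff equal to the mean of all tested compounds plus 3 SD, cut at about 15% in these data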;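 further: 0% = PAD4 with RCA probe and DMSO and 100% = probe without PAD4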
TDP2 absorb – blocks human TDP2 phosphodiesterase activity; actives 0.34% (n = 370,000); recombinant TDP2, T5PNP hydrolysis, p-nitrophenol absorbance 415 nm; O95551; inhibition, % at 12.8 µM;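 active means inhibition above the mean of all tested compounds plus 3 SD, set per campaign, cut at about 25% in these data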;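 further: 0% = DMSO with enzyme and 100% = buffer with substrate but no TDP2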
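Assay system: recombinant human TDP2 / Reagent: T5PNP substrate at 5 mM, a TopII-DNA adduct mimic / Measured by: epi absorbance from released p-nitrophenol / Evaluation: % inhibition relative to enzyme-containing and enzyme-free wells / Control set: enzyme-free and DMSO wells / Replicates: each compound tested once, singlicate / Schedule: enzyme reaction with compound for 2 h at 37 °C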
HTRA1 inh – blocks human HTRA1 serine peptidase. Q92743. recombinant HTRA1, FP-rhodamine activity-based probe, fluorescence polarization. inhibition, % at 5.96 µM. actives 0.5% (n = 340,000); in the data active means inhibition above about 36%;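 further: 0% = enzyme with DMSO and 100% = wells lacking enzyme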
SIAE primary – human SIAE inhibition, primary screen; actives 0.69% (n = 370,000); Q9HAT2; SIAE FP-Rh probe binding, fluorescence polarization; inhibition, % at 9.66 µM;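 active means inhibition above a cutoff: mean of compounds within the control limits plus 3 SD of those, cut at about 17% in these data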;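 further: 0% = plate median of compound wells and 100% = probe without SIAE protein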
Target sequence (Q9HAT2 whole entry, looked up): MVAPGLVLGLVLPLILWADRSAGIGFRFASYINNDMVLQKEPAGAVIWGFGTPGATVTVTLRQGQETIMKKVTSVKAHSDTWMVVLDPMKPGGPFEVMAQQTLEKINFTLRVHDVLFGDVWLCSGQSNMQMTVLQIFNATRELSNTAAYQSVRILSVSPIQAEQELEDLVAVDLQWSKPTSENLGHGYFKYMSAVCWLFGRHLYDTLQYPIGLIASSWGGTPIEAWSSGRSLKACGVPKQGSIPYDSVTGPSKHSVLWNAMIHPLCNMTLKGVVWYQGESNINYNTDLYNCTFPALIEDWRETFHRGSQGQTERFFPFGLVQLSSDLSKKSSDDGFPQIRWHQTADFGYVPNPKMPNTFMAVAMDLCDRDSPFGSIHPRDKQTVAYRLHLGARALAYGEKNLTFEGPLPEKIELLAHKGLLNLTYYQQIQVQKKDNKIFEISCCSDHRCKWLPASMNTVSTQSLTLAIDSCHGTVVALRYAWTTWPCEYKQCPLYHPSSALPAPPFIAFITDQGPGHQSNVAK
mABHD4 conf – confirmation of mouse ABHD4 inhibitors | shares compounds with mABHD4 FP | purified mABHD4, FP-Rh probe fluorescence polarization | inhibition, % at 8.92 µM | actives 55% (n = 1,800);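 active means mean inhibition across replicates above the hit cutoff set in the primary screen, cut at about 30% in these data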;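 further: 0% = wild-type ABHD4 with DMSO and 100% = catalytically dead S159A mutant with DMSO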
Active calls of the source: *; nt = no result shown. In the library only some 2% were active in any assay of this set; here they are far more common.

SMILES	mABHD4 FP	TCR CD3 inh	PAD4 FP inh	TDP2 absorb	HTRA1 inh	SIAE primary	mABHD4 conf
O=C(Nc1ccccc1F)c1ccc2c(c1)CCN2S(=O)(=O)c1ccccc1	80*	2	-2	-2	-32	-10	-21
N#Cc1c(N)nc2c3c(sc(=N)c2c1N)NC(=O)CC3c1ccccc1 (centres undefined)	31*	17	-2	1	26	-2	-77
CCCCC(=O)NNC(=O)c1c(O)c2ccccc2[nH]c1=O	-6	18	-4	-20	7	-9	nt
Cc1cc(S(=O)(=O)Nc2ccc(C(=O)N3CCN(c4ccccc4O)CC3)cc2)ccc1F	-6	-6	-4	-18	-7	-2	nt
CCN=c1scc(C)n1/N=C/c1cc(Br)c(O)c(OC)c1	30*	-4	-5	-16	21	12	33*
O=C(C(=O)N1CCN(C(=O)OCc2ccccc2)CC1)c1cccs1	-2	-8	nt	-17	nt	0	nt
COc1cc(/C=C2\SC(=O)N(CC(=O)Nc3cccc(C)c3)C2=O)cc([N+](=O)[O-])c1O	31*	-4	nt	4	nt	-4	80*
O=C1NC(c2cccc3ccccc23)Nc2ccccc21 (centres undefined)	-2	-2	nt	3	-3	5	nt
COc1cccc(C2CC(c3cccc(NS(C)(=O)=O)c3)=NN2C(=O)c2ccccc2)c1OC (centres undefined)	34*	6	-3	11	-8	-8	31*
O=C(O)c1cccc(NN=C2c3ccccc3-c3ccccc32)c1	56*	3	nt	-19	-8	-8	49*
CCCCCC[N+](C)(C)CCSSCC[N+](C)(C)CCCCCC	7	9	-2	-9	0	-2	nt
C#CCn1c(=NC(=O)CSC(C)=O)sc2cc(F)ccc21	nt	nt	-2	nt	-3	nt	nt
CC1(CCC(=O)N2CCCC(N3CCN(c4ccc(F)cc4)CC3)C2)CC1 (centres undefined)	6	2	-4	4	16	7	nt
Cc1nc(N)sc1-c1csc(N(C)c2ccc(O)cc2)n1	34*	6	-14	0	27	9	10
COc1ccc(-c2csc(NS(=O)(=O)c3ccc([N+](=O)[O-])cc3)n2)cc1	37*	2	0	-6	4	7	34*
COc1ccc(Cn2cc(CN3[C@H](Cc4ccccc4)COc4cc(Br)ccc4S3(=O)=O)nn2)cc1	5	nt	nt	6	nt	5	nt
Clc1cccc(Cl)c1/C=N\Nc1nccs1	17	-7	0	3	-3	9	nt
CC(NC(=O)c1ccccc1NC(=O)c1ccncc1)c1ccccc1 (centres undefined)	2	-7	-3	1	0	2	nt
CC(C)(C)c1ccc(-c2csc(N3CCC(C(N)=O)CC3)n2)cc1	35*	nt	nt	-6	nt	4	37*
O=c1c2ccccc2sn1-c1cccc(Cl)c1	4	2	nt	-16	0	-7	nt
CC(C)c1ccc2c(c1)C(N1CCNCC1)Cc1ccc(F)cc1S2 (centres undefined)	32*	-6	-1	-6	nt	-11	47*
CCC[C@H]1[C@@H](NS(=O)(=O)c2ccccc2[N+](=O)[O-])CC[C@@]23CCCN2C(=O)CCC[C@@H]13	6	nt	nt	1	nt	-1	nt
O=C(/C=C/c1ccc(-c2ccccc2[N+](=O)[O-])o1)c1ccccc1	32*	-3	-11	-1	-24	12	11
N#CC1=C(N)n2c(s/c(=C\c3ccco3)c2=O)=C(C#N)C1c1ccco1 (centres undefined)	32*	7	-1	-4	20	6	-20
Nc1c(O)ccc2c1C(=O)c1ccccc1C2=O	45*	-12	7	-3	nt	1	47*
COc1cccc(N2CCN(CC(=O)NCc3ccccc3C)CC2)c1	3	nt	nt	0	nt	-4	nt
Cc1ccccc1-c1nn[nH]n1	-2	-11	-5	-4	6	4	nt
